In ChEMBL document CHEMBL1132477, “Design and synthesis of novel alpha(1)(a) adrenoceptor-selective antagonists. 2. Approaches to eliminate opioid agonist metabolites via modification of linker and 4-methoxycarbonyl-4-phenylpiperidine moiety” (J Med Chem, 1999):

Columns and labels:
[1] = species: Canis familiaris; experiment: Potency to inhibit phenylephrine induced diastolic blood pressure in dog.; assay type: functional, Canis lupus familiaris, Artery
Outline: (§1)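 In dogs, diastolic blood pressure and intraurethral pressure were stimulated with phenylephrine. Antagonist potency was expressed as Kb in µg/kg.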

[2] = Plasma half life in rat; assay type: ADME, organism-based
[3] = species: Rattus norvegicus; experiment: Antagonism against norepinephrine induced contractions in rat aorta.; assay type: functional
[4] = target: Adrenergic receptor alpha-1 (Homo sapiens) (UniProt P35348+P25100+P35368); experiment: Selectivity ratio( alpha-1b,1d/alpha1a); assay type: protein assay
[5] = target: T1, Alpha-1B adrenergic receptor (Homo sapiens, UniProt P35368); experiment: In vitro binding affinity against Alpha-1B adrenergic receptor cloned from human.
T1 sequence (P35368 whole entry): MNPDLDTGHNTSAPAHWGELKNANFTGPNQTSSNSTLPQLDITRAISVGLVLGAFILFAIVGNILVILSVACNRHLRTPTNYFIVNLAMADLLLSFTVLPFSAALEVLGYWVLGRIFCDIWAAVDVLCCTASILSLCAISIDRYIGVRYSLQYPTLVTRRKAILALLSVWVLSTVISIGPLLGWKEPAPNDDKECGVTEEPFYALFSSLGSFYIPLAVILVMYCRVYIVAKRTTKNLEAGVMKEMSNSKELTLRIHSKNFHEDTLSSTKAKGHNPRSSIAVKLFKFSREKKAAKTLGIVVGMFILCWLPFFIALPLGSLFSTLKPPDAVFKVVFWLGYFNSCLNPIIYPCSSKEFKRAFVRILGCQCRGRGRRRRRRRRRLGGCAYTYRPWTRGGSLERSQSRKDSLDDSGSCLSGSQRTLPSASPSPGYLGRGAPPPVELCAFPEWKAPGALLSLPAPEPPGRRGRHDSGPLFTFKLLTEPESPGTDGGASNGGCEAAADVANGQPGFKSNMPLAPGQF

[6] = species: Rattus norvegicus; experiment: Dose required to inhibit 50% of contractile responses induced by phenylephrine in rat prostate.; assay type: functional, Prostate gland
[7] = species: Rattus norvegicus; experiment: Duration of action in rat; assay type: ADME, organism-based; conditions: in vivo
[8] = Plasma half life in dog; assay type: ADME, organism-based, Canis lupus familiaris
[9] = target: T2, Alpha-1A adrenergic receptor (Homo sapiens, UniProt P35348); experiment: In vitro binding affinity against alpha-1A adrenergic receptor of human clones
T2 sequence (P35348 whole entry): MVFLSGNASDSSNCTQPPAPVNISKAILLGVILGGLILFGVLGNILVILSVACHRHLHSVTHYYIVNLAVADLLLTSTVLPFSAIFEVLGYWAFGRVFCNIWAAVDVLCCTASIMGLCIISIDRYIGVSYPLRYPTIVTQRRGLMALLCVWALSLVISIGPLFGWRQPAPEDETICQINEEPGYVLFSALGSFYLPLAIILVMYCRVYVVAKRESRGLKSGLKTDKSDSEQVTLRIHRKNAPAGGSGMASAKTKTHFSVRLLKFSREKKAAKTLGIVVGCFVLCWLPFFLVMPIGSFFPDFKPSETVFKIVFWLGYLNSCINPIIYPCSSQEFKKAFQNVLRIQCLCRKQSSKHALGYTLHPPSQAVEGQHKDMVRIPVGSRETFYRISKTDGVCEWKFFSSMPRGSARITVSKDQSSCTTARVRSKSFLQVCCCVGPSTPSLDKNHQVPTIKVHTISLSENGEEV

[10] = Bioavailability in rat; assay type: ADME, organism-based; conditions: in vivo
[11] = Bioavailability in dog; assay type: ADME, organism-based, Canis lupus familiaris; conditions: in vivo
[12] = species: Canis familiaris; experiment: Potency to inhibit phenylephrine induced intraurethral pressure in dog.; assay type: functional, Canis lupus familiaris, Urethra; outline: as §1
[13] = target: Mu-type opioid receptor (Mus musculus, UniProt P42866); experiment: Binding affinity against opioid receptor
[14] = target: T3, Alpha-1D adrenergic receptor (Homo sapiens, UniProt P25100); experiment: In vitro binding affinity against alpha-1D adrenergic receptor (cloned human).
T3 sequence (P25100 whole entry): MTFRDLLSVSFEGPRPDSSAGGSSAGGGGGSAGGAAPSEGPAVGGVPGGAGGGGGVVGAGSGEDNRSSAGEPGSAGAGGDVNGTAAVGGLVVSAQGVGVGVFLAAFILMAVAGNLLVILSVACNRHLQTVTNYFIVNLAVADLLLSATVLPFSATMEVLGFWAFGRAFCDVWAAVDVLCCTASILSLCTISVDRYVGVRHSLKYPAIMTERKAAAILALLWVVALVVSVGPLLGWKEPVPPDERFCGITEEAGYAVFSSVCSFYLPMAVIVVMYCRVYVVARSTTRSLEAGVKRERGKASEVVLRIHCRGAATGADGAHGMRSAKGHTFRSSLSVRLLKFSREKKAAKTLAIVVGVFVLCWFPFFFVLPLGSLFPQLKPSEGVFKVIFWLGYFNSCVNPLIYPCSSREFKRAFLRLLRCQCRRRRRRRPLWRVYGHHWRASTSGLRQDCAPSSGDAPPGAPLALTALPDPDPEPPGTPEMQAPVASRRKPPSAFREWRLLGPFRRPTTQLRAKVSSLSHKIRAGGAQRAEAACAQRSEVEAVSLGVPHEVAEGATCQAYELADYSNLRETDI

[15] = species: Rattus norvegicus; experiment: Antagonism against phenylephrine induced contractions in rat prostate.; assay type: functional, Prostate gland

Mu-type opioid receptor, sequence (P42866 whole entry): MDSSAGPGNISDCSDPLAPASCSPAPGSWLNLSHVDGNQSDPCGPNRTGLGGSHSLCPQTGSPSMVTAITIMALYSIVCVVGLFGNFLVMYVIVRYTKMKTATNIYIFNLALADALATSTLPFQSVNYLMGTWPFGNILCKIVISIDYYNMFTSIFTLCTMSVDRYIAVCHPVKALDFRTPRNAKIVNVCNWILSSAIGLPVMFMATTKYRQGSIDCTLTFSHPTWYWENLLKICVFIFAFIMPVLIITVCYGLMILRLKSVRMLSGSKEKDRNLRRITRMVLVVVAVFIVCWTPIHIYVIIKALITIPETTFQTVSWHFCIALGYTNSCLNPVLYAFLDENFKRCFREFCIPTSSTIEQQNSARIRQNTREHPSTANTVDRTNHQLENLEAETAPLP

Question: For `CCC1=C(C(N)=O)C(c2ccc(F)cc2F)N(C(=O)NCCCN2CCC(C#N)(c3ccccc3)CC2)C(=O)N1` (stereo not given), which Kb [1] is on record?
Answer: >300 µg/kg

Question: What about the half-life [2] of the same compound?
Answer: 24 min

Question: What about the Kb [3] of the same compound?
Answer: > 1000 nM

Question: What about the Ratio [4] of the same compound?
Answer: > 900

Question: And the Ki [5]?
Answer: 610 nM

Question: What about the AD50 [6] of the same compound?
Answer: 18 µg/kg

Question: What about the Time [7] of the same compound?
Answer: 1.5 h

Question: What about the half-life [8] of the same compound?
Answer: 138 min

Question: And the Ki [9]?
Answer: 0.7 nM

Question: What about the bioavailability [10] of the same compound?
Answer: 8%

Question: What about the bioavailability [11] of the same compound?
Answer: 32%

Question: What about the Kb [12] of the same compound?
Answer: 14.2 µg/kg

Question: What about the Ki [13] of the same compound?
Answer: 51 µM

Question: And the Ki [14]?
Answer: 1280 nM

Question: What about the Kb [15] of the same compound?
Answer: 2.2 nM
